Measurements collected from several papers.
Lines come from different studies, so protocols differ.
ABL1 F317L phosphorylated: Tyrosine-protein kinase ABL1, phosphorylated (ABL1, Homo sapiens, UniProt P00519, F317L)
ABL1 H396P non-phosphorylated: Tyrosine-protein kinase ABL1, non-phosphorylated (ABL1, Homo sapiens, UniProt P00519, H396P)
ABL1 F317L non-phosphorylated: Tyrosine-protein kinase ABL1, non-phosphorylated (ABL1, Homo sapiens, UniProt P00519, F317L)
ABL1 Q252H phosphorylated: Tyrosine-protein kinase ABL1, phosphorylated (ABL1, Homo sapiens, UniProt P00519, Q252H)
ABL1 non-phosphorylated: Tyrosine-protein kinase ABL1, non-phosphorylated (ABL1, Homo sapiens, UniProt P00519)
ABL1 T315I non-phosphorylated: Tyrosine-protein kinase ABL1, non-phosphorylated (ABL1, Homo sapiens, UniProt P00519, T315I)
ABL1 M351T phosphorylated: Tyrosine-protein kinase ABL1, phosphorylated (ABL1, Homo sapiens, UniProt P00519, M351T)

O=C(NCCCN1CCOCC1)c1ccc(Nc2nccc(-c3cc4ccccc4s3)n2)cc1  remaining binding (ABL1 F317L phosphorylated; binding, competition with immobilised ligand; 1 µM): 75%
O=C(Nc1c[nH]nc1C(=O)NC1CCNCC1)c1cc(F)cc(F)c1  remaining binding (ABL1 H396P non-phosphorylated; binding, competition with immobilised ligand; 1 µM): 90%
COc1ncc2cc3ccccc3nc2c1C#N  remaining binding (ABL1 F317L non-phosphorylated; cell-free assay, competition with immobilised ligand; 5 µM): 100%
O=C(c1ccc(Nc2nccc(-c3cc4ccccc4s3)n2)cc1)N1CCC(N2CCCC2)CC1  remaining binding (ABL1 Q252H phosphorylated; binding, competition with immobilised ligand; 1 µM): 6.4%
N[C@H]1CCN(c2nccc(-c3cnn4ncccc34)n2)C1  remaining binding (Tyrosine-protein kinase ABL1 (ABL1, Homo sapiens, UniProt P00519, H396P); binding; 1 µM): 58%
O=C(Nc1cccnn1)N1CC(C/C=C/c2cncc(Oc3ccc(C(F)(F)F)cn3)n2)C1  remaining binding (Tyrosine-protein kinase ABL1, phosphorylated (ABL1, Homo sapiens, UniProt P00519, F317I); cell-free assay, competition with immobilised ligand; 1 µM): 67%
CN(c1nccc(-c2cnn3ncccc23)n1)C1CC1  remaining binding (Tyrosine-protein kinase ABL1 (ABL1, Homo sapiens, UniProt P00519, M351T); binding; 1 µM): 100%
O=C(c1ccc(Nc2ncc(Cl)c(-c3cc4ccccc4s3)n2)cc1)N1CCC(N2CCCC2)CC1  remaining binding (ABL1 Q252H phosphorylated; binding, competition with immobilised ligand; 1 µM): 12%
CN(CCCC(F)(F)F)c1nccc(-c2cnn3ncccc23)n1  remaining binding (ABL1 non-phosphorylated; binding, competition with immobilised ligand; 1 µM): 76%
CNC(=O)[C@@H]1CC[C@@H](n2c(-c3ccc4cnccc4c3)nc3ccc(C(=O)NCc4cccc(C(N)=O)c4)cc32)C1  remaining binding (ABL1 H396P non-phosphorylated; binding, competition with immobilised ligand; 1 µM): 86%
Cc1cnc(Nc2ccc(C(=O)N3CCC(N4CCCC4)CC3)cc2)nc1-c1cc2ccccc2s1  remaining binding (Tyrosine-protein kinase ABL1, phosphorylated (ABL1, Homo sapiens, UniProt P00519, H396P); binding, competition with immobilised ligand; 1 µM): 0.9%
Cc1cc(-n2nc(Cc3cc(F)cc(C(F)(F)F)c3)nc2C)ccc1C(N)=O  remaining binding (ABL1 F317L phosphorylated; cell-free assay, competition with immobilised ligand; 1 µM): 100%
C=CC(=O)N1CCC(C(=O)NCC(=O)N2CCN(c3nc(-c4cnc(N)nc4C(F)F)nc(N4CCOCC4)n3)CC2)CC1  remaining binding (ABL1 T315I non-phosphorylated; binding, competition with immobilised ligand; 1 µM): 71%
Nc1ncc2c(n1)-c1c([nH]c3ccc(C#CC4CC4)cc13)CCCC2  remaining binding (ABL1 H396P non-phosphorylated; binding, competition with immobilised ligand; 1 µM): 93%
CN([C@@H]1CCc2c(CC(=O)O)c3cc(S(C)(=O)=O)ccc3n2C1)S(=O)(=O)c1ccc(F)cc1  remaining binding (ABL1 H396P non-phosphorylated; cell-free assay, competition with immobilised ligand; 1 µM): 55%
COc1cnc(Nc2cccc(S(N)(=O)=O)c2)nc1N1CCN(c2ccccc2)C(=O)C1  remaining binding (ABL1 H396P non-phosphorylated; binding, competition with immobilised ligand; 1 µM): 58%
Cc1cnn2ncc(-c3ccnc(N(C)C)n3)c2c1  remaining binding (Tyrosine-protein kinase ABL1 (ABL1, Homo sapiens, UniProt P00519, E255K); binding; 1 µM): 100%
O=C(NCCCN1CCOCC1)c1ccc(Nc2ncc(Cl)c(-c3ccc(Cl)s3)n2)cc1  remaining binding (ABL1 T315I non-phosphorylated; binding, competition with immobilised ligand; 1 µM): 4.5%
COc1cnc(Nc2cccc(S(N)(=O)=O)c2)nc1N1CCN(c2ccccc2)CC1  remaining binding (ABL1 F317L non-phosphorylated; binding, competition with immobilised ligand; 1 µM): 95%
C[C@@H](c1ccc(-n2cnc3c(N)ncnc32)cc1)N1CCc2nn(C)c(Cc3ccccc3)c2C1=O  remaining binding (Tyrosine-protein kinase ABL1, non-phosphorylated (ABL1, Homo sapiens, UniProt P00519, F317I); binding, competition with immobilised ligand; 0.1 µM): 40%
C[C@@H]1CN(c2cc(-c3nn(C)c4ccc(OC5(C)CC5)cc34)ncn2)C[C@H](C)O1  remaining binding (ABL1 T315I non-phosphorylated; cell-free assay, competition with immobilised ligand; 1 µM): 73%
O=C(c1ccc(Nc2ncc(Cl)c(-c3ccc(Cl)s3)n2)cc1)N1CCC(N2CCCC2)CC1  remaining binding (ABL1 M351T phosphorylated; binding, competition with immobilised ligand; 1 µM): 4.7%
CO[C@H]1CC[C@H](CNc2ccc(S(=O)(=O)NC(=O)c3ccc(N4CCN(CC5=C(c6ccc(Cl)cc6)CC(C)(C)CC5)CC4)cc3Oc3cnc4[nH]ccc4c3)cc2[N+](=O)[O-])CC1  remaining binding (ABL1 non-phosphorylated; cell-free assay, competition with immobilised ligand; 1 µM): 71%
CCN1CCN(Cc2ccc(C(=O)Nc3ccc(C)c(Oc4ccc5c(c4)CC(=O)N5)c3)cc2C(F)(F)F)CC1  remaining binding (ABL1 H396P non-phosphorylated; binding, competition with immobilised ligand; 1 µM): 0.35%
CS(=O)(=O)NCC[C@H](NC(=O)c1cncc2c1cnn2-c1ccc(F)cc1)c1ccnc(S(C)(=O)=O)c1  remaining binding (Tyrosine-protein kinase ABL1, phosphorylated (ABL1, Homo sapiens, UniProt P00519, E255K); binding, competition with immobilised ligand; 1 µM): 93%
O=C(NCC1CCOCC1)c1n[nH]cc1NC(=O)c1c(F)cccc1F  remaining binding (ABL1 Q252H phosphorylated; binding, competition with immobilised ligand; 1 µM): 83%
CN(C)C(=O)Cn1cc(-c2nc([C@@](C)(c3ccc(-c4cnc(N)nc4)cc3)C3CC3)no2)cn1  remaining binding (Tyrosine-protein kinase ABL1, non-phosphorylated (ABL1, Homo sapiens, UniProt P00519, Q252H); cell-free assay, competition with immobilised ligand; 1 µM): 0%
C[C@@H]1CCN(c2nccc(-c3cnn4ncccc34)n2)C1  remaining binding (Tyrosine-protein kinase ABL1 (ABL1, Homo sapiens, UniProt P00519, Q252H); binding; 1 µM): 81%
CS(=O)(=O)c1cc(C2(NC(=O)c3cncc4c3cnn4-c3ccc(F)cc3)CC2)ccn1  remaining binding (ABL1 M351T phosphorylated; cell-free assay, competition with immobilised ligand; 1 µM): 92%
c1cncc(-c2cccc(Nc3nccc(NC4CCCCC4)n3)c2)c1  remaining binding (ABL1 T315I non-phosphorylated; binding, competition with immobilised ligand; 10 µM): 79%
